Measured values: ChEMBL document CHEMBL2439973, “Discovery of VU0409106: A negative allosteric modulator of mGlu5 with activity in a mouse model of anxiety” (Bioorg Med Chem Lett, 2013)
Active and inactive are the calls of the source. The calls are words filed in the database; no cut-off is given here.

Key:
[1] = species: Rattus norvegicus; assay: Displacement of [3H]-Rolipram from rolipram binding site in rat brain at 10 uM relative to control; assay type: tissue-based
[2] = target: D(1A) dopamine receptor (Homo sapiens) (UniProt P21728); assay: Displacement of [3H]-SCH-23390 from human recombinant dopamine D1 receptor expressed in CHO cells at 10 uM relative to control; assay type: cell-based
[3] = target: Platelet-activating factor receptor (Homo sapiens) (UniProt P25105); assay: Displacement of [3H]-PAF from platelet activating factor receptor in human platelets at 10 uM relative to control
Outline: (§1)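 Tested once at 10 μM in a commercial radioligand binding panel of 68 GPCRs, ion channels, kinases and transporters. Activity is given as displacement of each radioligand relative to control.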

[4] = species: Rattus norvegicus; assay: Displacement of [3H]-Batrachotoxin from sodium channel site 2 in rat brain at 10 uM relative to control; assay type: tissue-based; outline: as §1
[5] = target: Gamma-aminobutyric acid type B receptor subunit 1 (Homo sapiens) (UniProt Q9UBS5); assay: Displacement of [3H]-CGP-54626 from human recombinant GABAB1A receptor expressed in CHO cells at 10 uM relative to control; assay type: cell-based; outline: as §1
[6] = target: Alpha-1B adrenergic receptor (Rattus norvegicus) (UniProt P15823); assay: Displacement of [3H]-Prazosin from adrenergic alpha1B receptor in rat liver at 10 uM relative to control
[7] = target: Beta-2 adrenergic receptor (Homo sapiens) (UniProt P07550); assay: Displacement of [3H]-CGP-12177 from human recombinant adrenergic beta2 receptor expressed in CHO cells at 10 uM relative to control; assay type: cell-based; outline: as §1
[8] = target: Cannabinoid receptor 1 (Homo sapiens) (UniProt P21554); assay: Displacement of [3H]-SR141716A from human recombinant CB1 receptor expressed in rat Chem-1 cells at 10 uM relative to control; assay type: cell-based
[9] = tested on: IMR-32; assay: Displacement of [125I] Epibatidine from nicotinic acetylcholine receptor in human IMR32 cells at 10 uM relative to control; assay type: cell-based; outline: as §1
[10] = target: L-type calcium channel, benzothiazepine binding site (Rattus norvegicus, UniProt P22002+P27732+Q02485); assay: Displacement of [3H]-Diltiazem from L-Type calcium channel benzothiazepine binding site in rat brain at 10 uM relative to control; assay type: tissue-based; settings: probe [3H]-Diltiazem
[11] = target: Androgen receptor (Homo sapiens) (UniProt P10275); assay: Displacement of [3H]-Methyltrienolone from androgen receptor in human LNCAP cells at 10 uM relative to control; assay type: cell-based; outline: as §1
[12] = target: Kappa-type opioid receptor (Homo sapiens) (UniProt P41145); assay: Displacement of [3H]-Diprenorphine from human recombinant kappa receptor expressed in HEK293 cells at 10 uM relative to control; assay type: cell-based; outline: as §1
[13] = tested on: CHO-K1; assay: Displacement of [3H]-Spiperone from human recombinant dopamine D4.2 receptor expressed in CHO-K1 cells at 10 uM relative to control; assay type: cell-based
[14] = target: Estrogen receptor (Homo sapiens) (UniProt P03372); assay: Displacement of [3H]-Estradiol from human recombinant ERalpha receptor expressed in insect Sf9 cells at 10 uM relative to control; outline: as §1
[15] = tested on: Brain; assay: AUC in CD-1 mouse brain at 10 mg/kg, ip by LC-MS/MS analysis; assay type: ADME, organism-based; set-up: dose 10 mg/kg, route intraperitoneal; settings: in vivo
[16] = target: B1 bradykinin receptor (Homo sapiens) (UniProt P46663); assay: Displacement of [3H]-(Des-Arg10)-Kallidin from bradykinin B1 receptor in human IMR90 cells at 10 uM relative to control; assay type: cell-based; settings: IMR-90; outline: as §1
[17] = target: Sodium-dependent serotonin transporter (Homo sapiens) (UniProt P31645); assay: Displacement of [3H]-Paroxetine from human recombinant SERT expressed in HEK293 cells at 10 uM relative to control; assay type: cell-based
[18] = species: Rattus norvegicus; assay: Displacement of [3H]-Kainic acid from kainate receptor in cerebellum-less rat brain homogenate at 10 uM relative to control; assay type: tissue-based; outline: as §1
[19] = target: Epidermal growth factor receptor (Homo sapiens) (UniProt P00533); assay: Displacement of [125I]-EGF from epidermal growth factor receptor in human A431 cells at 10 uM relative to control; assay type: cell-based; settings: A-431; outline: as §1
[20] = target: Alpha-2A adrenergic receptor (Homo sapiens) (UniProt P08913); assay: Displacement of [3H]-Rauwolscine from human recombinant adrenergic alpha2A receptor expressed in CHO-K1 cells at 10 uM relative to control; assay type: cell-based
[21] = species: Rattus norvegicus; assay: Displacement of [3H]-Idazoxan from central-type imidazoline I2 receptor in rat cerebral cortex at 10 uM relative to control; assay type: tissue-based; outline: as §1
[22] = target: Glutamate NMDA receptor (Rattus norvegicus) (UniProt P35439+Q00959+Q00960+Q00961+Q62645+Q8VHN2+Q9R1M7); assay: Displacement of [3H]-TCP from NMDA receptor phencyclidine binding site in rat cerebral cortex at 10 uM relative to control; assay type: tissue-based
[23] = target: Metabotropic glutamate receptor 8 (Rattus norvegicus) (UniProt P70579); assay: Allosteric modulation of rat mGlu8 receptor expressed in HEK293 cells coexpressing G protein-activated inward rectifier potassium channel assessed as effect on glutamate-induced thallium flux at 10 uM; assay type: cell-based
[24] = species: Rattus norvegicus; assay: Displacement of [35S]-ATP-alpha-S from purinergic P2Y receptor in rat brain at 10 uM relative to control; assay type: tissue-based; outline: as §1
[25] = target: Metabotropic glutamate receptor 7 (Rattus norvegicus) (UniProt P35400); assay: Allosteric modulation of rat mGlu7 receptor expressed in HEK293 cells coexpressing G protein-activated inward rectifier potassium channel assessed as effect on L-AP4-induced thallium flux at 10 uM; assay type: cell-based
[26] = target: Sodium-dependent dopamine transporter (Homo sapiens) (UniProt Q01959); assay: Displacement of [125I]-RTI-55 from human recombinant DAT expressed in CHO-K1 cells at 10 uM relative to control; assay type: cell-based; outline: as §1
[27] = target: Metabotropic glutamate receptor 1 (Rattus norvegicus) (UniProt P23385); assay: Allosteric modulation of rat mGlu1 receptor expressed in HEK293 cells assessed as effect on glutamate-induced calcium mobilization at 10 uM; assay type: functional, cell-based
[28] = Cmax in CD-1 mouse brain at 10 mg/kg, ip by LC-MS/MS analysis; assay type: ADME, organism-based; set-up: dose 10 mg/kg, route intraperitoneal
[29] = target: Delta-type opioid receptor (Homo sapiens) (UniProt P41143); assay: Displacement of [3H]-Naltrindole from human recombinant delta opioid receptor expressed in HEK293 cells at 10 uM relative to control; assay type: cell-based; outline: as §1
[30] = target: Mu-type opioid receptor (Homo sapiens) (UniProt P35372); assay: Displacement of [3H]-Diprenorphine from human recombinant mu opioid receptor expressed in CHO-K1 cells at 10 uM relative to control; assay type: cell-based; outline: as §1
[31] = target: D(3) dopamine receptor (Homo sapiens) (UniProt P35462); assay: Displacement of [3H]-Spiperone from human recombinant dopamine D3 receptor expressed in CHO cells at 10 uM relative to control; assay type: cell-based
[32] = target: 5-hydroxytryptamine receptor 3A (Homo sapiens) (UniProt P46098); assay: Displacement of [3H]-GR-65630 from human recombinant 5-HT3 receptor expressed in HEK293 cells at 10 uM relative to control; assay type: cell-based; outline: as §1
[33] = tested on: CHO-K1; assay: Displacement of [125I]-2-Iodomelatonin from human recombinant MT1 receptor expressed in CHO-K1 cells at 10 uM relative to control; assay type: cell-based; outline: as §1

Sodium-dependent serotonin transporter (Homo sapiens), sequence (P31645 whole entry, looked up): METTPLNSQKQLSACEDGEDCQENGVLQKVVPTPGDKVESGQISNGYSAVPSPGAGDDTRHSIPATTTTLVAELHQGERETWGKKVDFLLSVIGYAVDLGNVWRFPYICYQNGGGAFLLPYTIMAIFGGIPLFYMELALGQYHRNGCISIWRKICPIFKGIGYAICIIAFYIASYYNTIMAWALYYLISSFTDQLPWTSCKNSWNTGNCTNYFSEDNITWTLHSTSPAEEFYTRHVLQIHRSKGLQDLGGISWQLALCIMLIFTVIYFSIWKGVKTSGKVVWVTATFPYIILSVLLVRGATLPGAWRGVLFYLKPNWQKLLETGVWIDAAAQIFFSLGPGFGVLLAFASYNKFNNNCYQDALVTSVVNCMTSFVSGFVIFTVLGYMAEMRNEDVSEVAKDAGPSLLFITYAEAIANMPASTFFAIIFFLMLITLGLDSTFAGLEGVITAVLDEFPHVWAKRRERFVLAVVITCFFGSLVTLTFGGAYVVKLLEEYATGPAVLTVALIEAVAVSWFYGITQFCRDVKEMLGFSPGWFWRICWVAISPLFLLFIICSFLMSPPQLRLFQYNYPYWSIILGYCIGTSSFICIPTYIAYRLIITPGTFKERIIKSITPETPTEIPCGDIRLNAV
Alpha-1B adrenergic receptor (Rattus norvegicus), sequence (P15823 whole entry): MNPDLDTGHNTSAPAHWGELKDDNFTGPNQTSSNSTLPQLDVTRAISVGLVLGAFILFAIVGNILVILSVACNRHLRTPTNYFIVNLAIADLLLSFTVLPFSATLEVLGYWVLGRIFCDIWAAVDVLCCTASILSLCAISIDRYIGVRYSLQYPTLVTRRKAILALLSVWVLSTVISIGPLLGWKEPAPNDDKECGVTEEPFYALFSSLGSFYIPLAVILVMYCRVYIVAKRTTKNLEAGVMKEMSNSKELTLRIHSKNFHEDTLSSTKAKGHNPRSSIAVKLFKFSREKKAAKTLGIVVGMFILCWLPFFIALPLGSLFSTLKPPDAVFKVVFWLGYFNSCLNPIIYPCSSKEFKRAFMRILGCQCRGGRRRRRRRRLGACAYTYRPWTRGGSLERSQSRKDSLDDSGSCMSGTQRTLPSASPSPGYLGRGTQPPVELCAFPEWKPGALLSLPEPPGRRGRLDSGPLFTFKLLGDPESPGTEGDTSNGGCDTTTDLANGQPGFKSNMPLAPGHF
Cannabinoid receptor 1 (Homo sapiens), sequence (P21554 whole entry): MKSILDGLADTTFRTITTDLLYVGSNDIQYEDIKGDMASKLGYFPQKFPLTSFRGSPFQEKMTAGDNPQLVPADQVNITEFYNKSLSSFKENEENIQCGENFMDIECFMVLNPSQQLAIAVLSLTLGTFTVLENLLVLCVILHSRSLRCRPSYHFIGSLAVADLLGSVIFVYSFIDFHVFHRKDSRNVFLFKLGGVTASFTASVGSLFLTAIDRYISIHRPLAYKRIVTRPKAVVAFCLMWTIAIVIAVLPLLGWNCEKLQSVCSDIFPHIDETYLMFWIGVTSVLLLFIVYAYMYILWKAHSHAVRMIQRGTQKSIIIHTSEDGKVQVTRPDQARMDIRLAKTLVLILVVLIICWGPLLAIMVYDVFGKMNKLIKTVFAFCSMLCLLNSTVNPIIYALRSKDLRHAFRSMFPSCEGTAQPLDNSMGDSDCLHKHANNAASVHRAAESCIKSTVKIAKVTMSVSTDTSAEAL
Delta-type opioid receptor (Homo sapiens), sequence (P41143 whole entry): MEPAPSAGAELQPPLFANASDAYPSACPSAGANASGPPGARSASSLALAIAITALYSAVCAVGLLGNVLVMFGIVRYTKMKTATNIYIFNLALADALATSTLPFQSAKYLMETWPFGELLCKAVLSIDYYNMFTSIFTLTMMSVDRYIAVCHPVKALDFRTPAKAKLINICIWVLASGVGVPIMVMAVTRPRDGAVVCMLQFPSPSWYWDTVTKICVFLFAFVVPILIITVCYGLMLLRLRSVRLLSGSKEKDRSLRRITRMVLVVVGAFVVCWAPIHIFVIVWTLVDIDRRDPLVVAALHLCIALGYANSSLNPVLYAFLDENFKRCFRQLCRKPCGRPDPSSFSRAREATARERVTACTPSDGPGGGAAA
Metabotropic glutamate receptor 1 (Rattus norvegicus), sequence (P23385 19-1199 limits assumed): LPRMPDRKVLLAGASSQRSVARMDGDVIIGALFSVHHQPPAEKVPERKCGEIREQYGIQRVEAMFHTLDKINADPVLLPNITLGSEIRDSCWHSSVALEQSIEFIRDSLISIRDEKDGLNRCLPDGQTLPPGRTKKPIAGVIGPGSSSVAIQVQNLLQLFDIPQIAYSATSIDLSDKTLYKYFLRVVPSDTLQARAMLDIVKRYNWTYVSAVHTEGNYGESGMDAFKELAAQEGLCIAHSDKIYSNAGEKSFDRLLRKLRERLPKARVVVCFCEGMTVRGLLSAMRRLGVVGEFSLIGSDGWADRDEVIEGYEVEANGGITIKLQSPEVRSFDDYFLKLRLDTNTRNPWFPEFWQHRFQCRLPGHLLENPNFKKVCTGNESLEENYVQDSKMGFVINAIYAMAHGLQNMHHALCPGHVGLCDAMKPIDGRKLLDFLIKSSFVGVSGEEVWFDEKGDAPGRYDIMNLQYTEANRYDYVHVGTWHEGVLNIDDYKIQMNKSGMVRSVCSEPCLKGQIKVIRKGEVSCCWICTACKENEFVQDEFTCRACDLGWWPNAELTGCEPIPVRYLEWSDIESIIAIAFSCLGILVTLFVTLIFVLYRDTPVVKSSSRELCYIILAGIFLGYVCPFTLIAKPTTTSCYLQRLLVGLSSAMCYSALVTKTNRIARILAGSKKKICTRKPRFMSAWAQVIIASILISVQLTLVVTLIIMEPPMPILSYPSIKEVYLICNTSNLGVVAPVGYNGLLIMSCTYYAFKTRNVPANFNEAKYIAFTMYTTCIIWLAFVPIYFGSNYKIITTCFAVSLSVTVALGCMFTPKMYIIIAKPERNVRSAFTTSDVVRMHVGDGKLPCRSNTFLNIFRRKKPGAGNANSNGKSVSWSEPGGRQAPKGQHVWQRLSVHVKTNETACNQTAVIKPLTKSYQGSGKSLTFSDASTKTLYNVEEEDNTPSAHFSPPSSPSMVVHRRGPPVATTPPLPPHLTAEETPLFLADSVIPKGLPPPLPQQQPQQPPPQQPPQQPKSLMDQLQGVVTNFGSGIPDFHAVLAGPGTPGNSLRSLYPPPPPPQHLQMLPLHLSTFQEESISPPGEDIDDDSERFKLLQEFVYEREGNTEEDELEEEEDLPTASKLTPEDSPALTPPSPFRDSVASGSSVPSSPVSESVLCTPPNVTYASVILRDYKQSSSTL
Metabotropic glutamate receptor 7 (Rattus norvegicus), sequence (P35400 whole entry): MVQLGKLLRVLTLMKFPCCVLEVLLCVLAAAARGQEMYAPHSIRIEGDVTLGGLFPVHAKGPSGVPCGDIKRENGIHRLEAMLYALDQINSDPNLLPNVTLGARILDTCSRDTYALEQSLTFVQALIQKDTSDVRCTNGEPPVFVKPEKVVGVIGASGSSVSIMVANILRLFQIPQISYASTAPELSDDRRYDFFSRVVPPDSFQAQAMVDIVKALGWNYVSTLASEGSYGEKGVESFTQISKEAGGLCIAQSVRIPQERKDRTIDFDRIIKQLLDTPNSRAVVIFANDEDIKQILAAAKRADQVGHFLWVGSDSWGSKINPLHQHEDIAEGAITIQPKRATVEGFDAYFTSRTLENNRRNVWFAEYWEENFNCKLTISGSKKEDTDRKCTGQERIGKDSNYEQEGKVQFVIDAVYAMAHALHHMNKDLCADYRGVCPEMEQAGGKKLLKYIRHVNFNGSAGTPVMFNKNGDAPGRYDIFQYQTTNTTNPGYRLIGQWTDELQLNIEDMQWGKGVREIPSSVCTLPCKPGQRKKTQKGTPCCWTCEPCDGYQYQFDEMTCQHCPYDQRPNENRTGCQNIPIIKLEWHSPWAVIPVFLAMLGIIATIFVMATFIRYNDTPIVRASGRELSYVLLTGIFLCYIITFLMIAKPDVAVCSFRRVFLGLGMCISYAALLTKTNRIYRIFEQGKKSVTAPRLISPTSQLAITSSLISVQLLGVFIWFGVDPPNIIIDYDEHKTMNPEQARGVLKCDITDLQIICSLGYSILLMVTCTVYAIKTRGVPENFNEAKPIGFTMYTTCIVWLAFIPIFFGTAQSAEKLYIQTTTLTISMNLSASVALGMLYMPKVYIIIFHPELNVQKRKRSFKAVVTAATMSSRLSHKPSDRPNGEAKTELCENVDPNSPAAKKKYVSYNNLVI
Androgen receptor (Homo sapiens), sequence (P10275 whole entry): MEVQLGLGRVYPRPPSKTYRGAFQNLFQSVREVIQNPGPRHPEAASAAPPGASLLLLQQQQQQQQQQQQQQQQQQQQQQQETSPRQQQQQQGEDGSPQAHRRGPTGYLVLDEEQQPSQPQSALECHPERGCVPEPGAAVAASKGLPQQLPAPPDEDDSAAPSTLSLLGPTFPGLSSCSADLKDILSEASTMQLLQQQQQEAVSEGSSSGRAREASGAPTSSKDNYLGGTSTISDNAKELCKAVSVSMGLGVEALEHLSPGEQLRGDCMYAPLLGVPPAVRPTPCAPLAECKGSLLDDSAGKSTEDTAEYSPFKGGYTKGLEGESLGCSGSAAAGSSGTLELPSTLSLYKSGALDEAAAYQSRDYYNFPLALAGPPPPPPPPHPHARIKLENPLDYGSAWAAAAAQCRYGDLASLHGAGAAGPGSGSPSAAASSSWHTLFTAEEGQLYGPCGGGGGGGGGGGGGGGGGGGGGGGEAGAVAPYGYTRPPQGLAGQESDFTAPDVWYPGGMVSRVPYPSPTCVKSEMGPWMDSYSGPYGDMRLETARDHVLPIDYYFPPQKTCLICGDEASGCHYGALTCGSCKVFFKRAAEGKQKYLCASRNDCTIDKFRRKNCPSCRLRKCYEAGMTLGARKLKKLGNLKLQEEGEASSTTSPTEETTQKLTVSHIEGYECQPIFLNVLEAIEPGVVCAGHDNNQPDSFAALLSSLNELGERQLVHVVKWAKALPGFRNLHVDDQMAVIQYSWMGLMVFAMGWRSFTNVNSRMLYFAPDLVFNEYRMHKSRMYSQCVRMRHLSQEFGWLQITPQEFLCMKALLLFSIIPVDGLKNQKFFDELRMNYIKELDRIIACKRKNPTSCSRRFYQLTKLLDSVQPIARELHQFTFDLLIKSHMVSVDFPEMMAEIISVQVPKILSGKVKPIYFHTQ

Question: Which inhibition [1] does the source give for `Cc1csc(NC(=O)c2cc(F)cc(Oc3cncnc3)c2)n1` here?
Answer: > 35%

Question: What about the inhibition [2] of the same compound?
Answer: > 35%

Question: And the inhibition [3]?
Answer: > 35%

Question: And the inhibition [4]?
Answer: > 35%

Question: And the inhibition [5]?
Answer: > 35%

Question: What about the inhibition [6] of the same compound?
Answer: > 35%

Question: And the inhibition [7]?
Answer: > 35%

Question: What about the inhibition [8] of the same compound?
Answer: > 35%

Question: And the inhibition [9]?
Answer: > 35%

Question: And the inhibition at 10 µM [10]?
Answer: > 35%

Question: And the inhibition [11]?
Answer: > 35%

Question: And the inhibition [12]?
Answer: > 35%

Question: And the inhibition [13]?
Answer: > 35%

Question: And the inhibition [14]?
Answer: > 35%

Question: And the AUC [15]?
Answer: 696 ng·h/g

Question: What about the inhibition [16] of the same compound?
Answer: > 35%

Question: What about the inhibition [17] of the same compound?
Answer: > 35%

Question: What about the inhibition [18] of the same compound?
Answer: > 35%

Question: What about the inhibition [19] of the same compound?
Answer: > 35%

Question: What about the inhibition [20] of the same compound?
Answer: > 35%

Question: And the inhibition [21]?
Answer: > 35%

Question: And the inhibition [22]?
Answer: > 35%

Question: What about the Activity [23] of the same compound?
Answer: inactive

Question: What about the inhibition [24] of the same compound?
Answer: > 35%

Question: What about the Activity [25] of the same compound?
Answer: inactive

Question: And the inhibition [26]?
Answer: > 35%

Question: And the Activity [27]?
Answer: inactive

Question: What about the Cmax [28] of the same compound?
Answer: 1350 ng/g

Question: And the inhibition [29]?
Answer: > 35%

Question: What about the inhibition [30] of the same compound?
Answer: > 35%

Question: And the inhibition [31]?
Answer: > 35%

Question: And the inhibition [32]?
Answer: > 35%

Question: And the inhibition [33]?
Answer: > 35%
